Reference: paper PMC9449982 (Molecular Pharmaceutics, 2022)
Converted amounts (≈) assume the structure as drawn. “And” between values parts separate entries of the source, which are not always exact repeats. Equal values may be shown once. Read-outs that look alike come from different tables or passages of the source. Values belong to the compound of their own block, whether it stands above or below them.

Legend:
[1] = Particle size determination by dynamic light scattering; assay type: physicochemical
[2] = cited from earlier work
[3] = cited from earlier work; for Tg, dry / glass transition temperature (Tg): dry
[4] = Amorphous solubility determination, ultracentrifugation; assay type: physicochemical; details: phosphate buffer with HPMCAS, pH 6.5, aqueous buffer, kinetic from dmso stock
Method in brief: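 Test compound DMSO stock added to 50 mM pH 6.5 sodium phosphate buffer with 100 μg/mL predissolved HPMCAS, keeping organic solvent below 2% (v/v). Mixture stirred 15 min to form amorphous aggregates, then spun at 35,000 rpm for 30 min. Supernatant diluted 1:1 in mobile phase and quantified by isocratic C18 HPLC at 210 nm. At least triplicate.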

[5] = Wet glass transition temperature; assay type: physicochemical; details: amorphous drug equilibrated at 97% relative humidity 48 h; DSC onset
Method in brief: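 Amorphous test compound powder was freshly prepared and vacuum-dried overnight at room temperature. Then 5–10 mg in open hermetic pans was held at 97% relative humidity (saturated potassium sulfate) for 48 h. Pans sealed; DSC run 0 to 90 °C at 10 °C/min. Onset glass transition taken as wet Tg. Triplicate.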

[6] = Flux measurements, Franz diffusion cells; assay type: in vitro ADME

Z-average ([1]; particles from stock 5 mg/mL, 1000 rpm, 25 °C): 254 ± 3 nm
diffusion coefficient Dp ([1]; particles from stock 5 mg/mL, 1000 rpm, 25 °C (254 nm), listed as LPV): 1.94 ± 0.00 ×10^–8 cm^2/s
Z-average ([1]; particles from stock 12 mg/mL, 300 rpm, 25 °C): 454 ± 10 nm
diffusion coefficient Dp ([1]; particles from stock 12 mg/mL, 300 rpm, 25 °C (454 nm), listed as LPV): 1.09 ± 0.00 ×10^–8 cm^2/s
Z-average ([1]; particles from stock 20 mg/mL, 300 rpm, 25 °C): 839 ± 15 nm
diffusion coefficient Dp ([1]; particles from stock 20 mg/mL, 300 rpm, 25 °C (839 nm), listed as LPV): 0.59 ± 0.01 ×10^–8 cm^2/s
solubility at 15 min [4]: 19.3 ± 2 µg/mL (≈ 30.7 µM)
Tg, wet [5]: 42 °C and 42.2 ± 1.8 °C
SMILES: Cc1cccc(C)c1OCC(=O)N[C@@H](Cc1ccccc1)[C@@H](O)C[C@H](Cc1ccccc1)NC(=O)[C@H](C(C)C)N1CCCNC1=O [lopinavir]
pKa ([2]; no reference printed): not dissociated at physiological pHs
pKa ([2]; no reference printed, listed as Lopinavir): not expected to dissociate within physiological pH ranges
Tg, dry [3]: 69 °C
glass transition temperature (Tg) [3]: 69 °C

Z-average ([1]; particles from stock 5 mg/mL, 1000 rpm, 37 °C): 193 ± 4 nm
diffusion coefficient Dp ([1]; particles from stock 5 mg/mL, 1000 rpm, 37 °C (193 nm), listed as ATZ): 3.43 ± 0.07 ×10^–8 cm^2/s
Z-average ([1]; particles from stock 20 mg/mL, 1000 rpm, 37 °C): 460 ± 23 nm
diffusion coefficient Dp ([1]; particles from stock 20 mg/mL, 1000 rpm, 37 °C (460 nm), listed as ATZ): 1.44 ± 0.07 ×10^–8 cm^2/s
transmembrane flux ([6]; donor ∼20 μg/mL, 150 rpm, no BSA, 37 °C): 0.023 ± 0.003 μg/(min·cm^2)
transmembrane flux ([6]; donor ∼20 μg/mL, 300 rpm, no BSA, 37 °C): 0.030 ± 0.003 μg/(min·cm^2)
transmembrane flux ([6]; donor ∼20 μg/mL, 500 rpm, no BSA, 37 °C): 0.041 ± 0.005 μg/(min·cm^2)
transmembrane flux ([6]; donor ∼40 μg/mL (amorphous solubility), 300 rpm, no BSA, 37 °C): 0.048 ± 0.012 μg/(min·cm^2)
transmembrane flux ([6]; donor ∼40 μg/mL, 500 rpm, no BSA, 37 °C): 0.070 ± 0.008 μg/(min·cm^2)
transmembrane flux ([6]; donor ∼40 μg/mL, 1000 rpm, no BSA, 37 °C): 0.072 ± 0.019 μg/(min·cm^2)
donor concentration at which a flux plateau was observed ([6]; stirring rates equal to or higher than 300 rpm, no BSA): about 150 μg/mL
solubility at 15 min [4]: 37.7 ± 3.2 µg/mL (≈ 53.5 µM)
SMILES: COC(=O)N[C@H](C(=O)N[C@@H](Cc1ccccc1)[C@@H](O)CN(Cc1ccc(-c2ccccn2)cc1)NC(=O)[C@@H](NC(=O)OC)C(C)(C)C)C(C)(C)C [atazanavir]
pKa ([2]; basic): 4.52,[45] basic
glass transition temperature (Tg) [3]: 104 °C
Tg, wet ([3]; water saturated amorphous precipitates): 51 °C

bulk concentration at which a flux plateau was observed ([6]; 150 rpm, 37 °C, 3% BSA): around 150 μg/mL
solubility at 15 min [4]: 7.7 ± 0.3 µg/mL (≈ 22.3 µM)
SMILES: Clc1ccccc1C(c1ccccc1)(c1ccccc1)n1ccnc1 [clotrimazole]
pKa ([2]; basic): 5.89,[45] basic
Tg, dry [3]: 28,[45] NA ^a °C
glass transition temperature (Tg) [3]: 28 °C
